Values after ≈ are worked out from the molar mass of the structure shown.
Tests used:
[1] = Inhibition of calf brain tubulin polymerization; parameters: species or system Bos taurus
Method in brief: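 Tubulin was purified from calf brain. Assembly was followed by turbidity at 350 nm. IC50 was obtained by nonlinear regression of the data.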

[2] = tested on: NCI-H460; experiment: Cytotoxicity against human NCI-H460 cells after 48 hrs by SRB assay; type: functional; conditions: NCI-H460, 48 h
Method in brief: (§1)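 Cells were seeded in culture medium with 5% fetal bovine serum and incubated 24 h, then serial dilutions of compound were added. After 48 h, cells were fixed with trichloroacetic acid and stained with sulforhodamine B, and optical density was read on a plate reader. GI50 is the concentration giving a 50% reduction in net protein increase, calculated from optical density.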

[3] = tested on: DU-145; experiment: Cytotoxicity against human DU145 cells after 48 hrs by SRB assay; type: functional; conditions: DU-145, 48 h; method in brief: as §1

IC50 [1]	SMILES	GI50 [2]	GI50 [3]
> 40000 nM	COc1ccc(/C=C\c2cc(F)c(F)c(F)c2)cc1[N+](=O)[O-]	> 5 µg/mL	> 5 µg/mL
> 40000 nM	COc1ccc(/C=C/c2cc(F)c(F)c(F)c2)cc1N	> 5 µg/mL	> 5 µg/mL
–	COc1ccc(/C=C/c2cc(F)c(F)c(F)c2)c([N+](=O)[O-])c1	> 5 µg/mL	> 5 µg/mL
–	COc1ccc(/C=C/c2cc(F)c(F)c(F)c2)c(N)c1	> 5 µg/mL	> 5 µg/mL
–	COc1ccc(/C=C\c2cc(F)c(F)c(F)c2)c(N)c1	> 5 µg/mL	4.3 µg/mL (≈ 15.4 µM)
–	COc1ccc(/C=C\c2cc(OC)c(OC)c(OC)c2)cc1O [COMBRETASTATIN A4]	0.0006 µg/mL (≈ 0.0019 µM)	0.0008 µg/mL (≈ 0.00253 µM)
2900 nM	COc1ccc(/C=C\c2cc(F)c(F)c(F)c2)cc1N	0.11 µg/mL (≈ 0.394 µM)	0.072 µg/mL (≈ 0.258 µM)
–	COc1ccc(/C=C\c2cc(F)c(F)c(F)c2)c([N+](=O)[O-])c1	> 5 µg/mL	> 5 µg/mL
> 40000 nM	COc1ccc(/C=C/c2cc(F)c(F)c(F)c2)cc1[N+](=O)[O-]	> 5 µg/mL	> 5 µg/mL
4500 nM	COc1ccc(/C=C\c2cc(F)c(F)c(F)c2)cc1O	0.2 µg/mL (≈ 0.714 µM)	0.04 µg/mL (≈ 0.143 µM)

SMILES	IC50 [1]	GI50 [2]	GI50 [3]
COc1ccc(/C=C\c2cc(OC)c(OC)c(OC)c2)cc1N	2600 nM	0.00068 µg/mL (≈ 0.00216 µM)	0.00096 µg/mL (≈ 0.00304 µM)
COc1ccc(/C=C\c2cc(OC)c(OC)c(OC)c2)c(N)c1	1400 nM	0.0012 µg/mL (≈ 0.00381 µM)	0.0016 µg/mL (≈ 0.00507 µM)

— ChEMBL document CHEMBL1141679, “Design, synthesis, biochemical, and biological evaluation of nitrogen-containing trifluoro structural modifications of combretastatin A-4” (Bioorg Med Chem Lett, 2008)
